M4 antag – CHRM4 antagonism in calcium assay | CHO-hM4 cells, ACh EC80, Fluo-8 calcium fluorescence | inhibition, % at 3 µM | actives 0.73% (n = 360,000) | AID 624125 | P08173;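 active means inhibition above its plate's cutoff, the mean inhibition of sample wells plus 3 SD, cut at about 27% in these data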
Target sequence (P08173 whole entry, looked up): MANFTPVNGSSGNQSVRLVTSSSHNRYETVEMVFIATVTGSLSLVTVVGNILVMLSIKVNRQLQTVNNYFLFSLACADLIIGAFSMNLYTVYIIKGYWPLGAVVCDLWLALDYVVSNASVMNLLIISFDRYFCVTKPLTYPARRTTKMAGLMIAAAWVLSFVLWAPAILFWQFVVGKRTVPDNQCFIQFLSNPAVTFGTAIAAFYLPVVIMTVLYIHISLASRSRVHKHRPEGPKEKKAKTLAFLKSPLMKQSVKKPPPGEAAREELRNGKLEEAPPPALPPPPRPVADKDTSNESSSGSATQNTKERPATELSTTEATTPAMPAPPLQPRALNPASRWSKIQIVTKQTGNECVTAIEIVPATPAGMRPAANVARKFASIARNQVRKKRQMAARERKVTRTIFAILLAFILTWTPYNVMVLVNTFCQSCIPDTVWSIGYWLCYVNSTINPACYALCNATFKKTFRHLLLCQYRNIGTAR
M4 ag – agonists of human muscarinic M4 receptor (CHRM4); P08173; CHO-K1 hM4/Gqi5, Fluo-8 calcium fluorescence; vehicle 0%, full acetylcholine response 100%; activation, % at 3 µM; actives 0.14% (n = 360,000);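 active means activation above the run mean over all test wells plus 3 SD, cut at about 32% in these data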;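 further: peak over basal fluorescence ratio per well then scaled between controls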
CHRM5 antagonist – CHRM5 antagonism in calcium assay | actives 0.59% (n = 360,000) | inhibition, % at 3 µM | AID 624040 | CHO-hM5 cells, Fluo-8 calcium fluorescence, ACh EC80;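 active means inhibition above a per-plate cutoff, the mean of that plate's test compounds plus 3 SD, cut at about 27% in these data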
CHRM5 PAM – positive allosteric modulators of human muscarinic M5 receptor; P08912; actives 0.3% (n = 360,000); activation, % at 3 µM; CHO-K1 hM5, Fluo-8 calcium, ACh EC20 PAM; 0% = ACh EC20, 100% = ACh EC100; AID 624038;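 active means activation above the run cutoff, the mean activation of all test compounds plus 3 SD, cut at about 18% in these data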
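Assay system: CHO-K1 hM5 cells / Incubation: Fluo-8 loading 80 min at 37 °C plus 30 min room temperature / Technique: Fluo-8 calcium dye fluorescence, kinetic read / Repeats: single replicate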
M4 PAM – potentiates acetylcholine response at human M4 receptor; activation, % at 3 µM; CHO-K1 hM4/Gqi5, Fluo-8 calcium fluorescence, ACh EC20; 0% = ACh EC20, 100% = maximal ACh; AID 624126; P08173; actives 0.4% (n = 360,000);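 active means activation above its plate's cutoff, the mean activation of sample wells plus 3 SD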
CHRM5 agonist – agonists of human muscarinic M5 receptor (CHRM5); P08912; CHO-K1 hM5 cells, Fluo-8 calcium fluorescence; 0% DMSO wells, 100% maximal acetylcholine response; activation, % at 3 µM; actives 0.19% (n = 360,000); AID 624037;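 active means activation above the run's mean over test compounds plus 3 SD, cut at about 23% in these data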;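 further: signal is peak over basal fluorescence ratio across the kinetic read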
Large screens that a line does not name were inactive; ! = not confirmed by another sample. In the library only some 1.9% were active in any assay of this set; here they are far more common.

COc1ccc(-n2c(C)c(C)c3c(NCCN(C)C)ncnc32)cc1	CHRM5 PAM 29.2
CC1(C)CC(N2CCN(Cc3ccccc3)CC2)=CC(=[N+]2CCCCC2)C1	none
Cc1ccc(S(=O)(=O)NCCCN2CCCC2)cc1	M4 PAM 21
Cc1cc(N)nc2nc(C(F)(F)F)nn12	none
Cc1cc(C)nc(-n2nc(C)c(Sc3ccc(F)cc3)c2N)n1	M4 PAM 22.6
O[Si](CCCN1CCCCC1)(c1ccc(F)cc1)C1CCCCC1 (stereo unspecified)	M4 antag 90, CHRM5 antagonist 74
O=C1Nc2ccccc2-n2nnnc2C1N1CCc2ccccc2C1 (stereo unspecified)	none
Cc1ccc(-n2nnnc2-c2ccco2)cc1	none
O=C(C=Cc1ccccn1)c1ccccc1O	none
CC(NC(=O)CSc1ncccc1C(=O)O)C1CC2CCC1C2 (stereo unspecified)	none
CC(NC(=O)Nc1ccc([N+](=O)[O-])cc1)C(c1cccs1)N1CCCC1 (stereo unspecified)	M4 ag 50
CC(NC(=O)Nc1ccc([N+](=O)[O-])cc1)C(c1ccccc1)N1CCOCC1 (stereo unspecified)	M4 ag 76, CHRM5 agonist 31
COc1ccc(C2C(C(=O)O)CCC(=O)N2c2ccc(OC)cc2)cc1 (stereo unspecified)	none
Cc1ccc(C(=O)Nc2ncc([N+](=O)[O-])s2)cc1	CHRM5 antagonist 32
S=C(Nc1cccc2ccccc12)NN1CCCCCC1	M4 antag 35
O=C(N1CCOCC1)N1[C@H](COCc2ccccc2)C=CS1(=O)=O	none
CCCCCCSc1cccc(-c2nc3ccc(C)cn3c2NCc2ccccc2)c1	none
CCCCn1c(N)c(N(CCC(C)C)C(=O)C2CC(=O)N(Cc3ccc(C)cc3)C2)c(=O)[nH]c1=O (stereo unspecified)	M4 PAM 28
Nc1c(Cl)cnc(C(Cl)(Cl)Cl)c1Cl	none
O=C(NC1CCCC1)N[C@@H]1CC[C@@H](CC(=O)N2CCOCC2)O[C@@H]1CO	none
C/C(=N/NC(=O)Nc1ccccc1)c1ccc(C)cc1	none
Cc1ccc(NC(=O)CCNS(=O)(=O)c2ccc3[nH]c(=O)oc3c2)cc1N(C)C	none
c1ccc(CNc2ncnc3ccccc23)cc1	M4 antag 38.2!, M4 ag 33.8!, CHRM5 agonist 24.0!
COc1ccc(CN(C)C(=O)c2cccc(Oc3ccccc3)c2)c(OC)c1OC	CHRM5 antagonist 29.8
COc1cc(N(Cc2ccccc2)Cc2ccccc2)c2ncn(C(C)C)c2c1	none
C=C(C)CSc1nnc(-c2ccc(OC)c(OC)c2)n1N	M4 PAM 30
CC(=O)NC(CC(=O)N(Cc1ccccc1)c1cccc(C)c1)c1ccccc1 (stereo unspecified)	none
C[C@]12C=CC(=O)C=C1CC[C@H]1[C@@H]3C[C@@H](O)[C@](O)(C(=O)CO)[C@@]3(C)C[C@H](O)[C@@]12F	CHRM5 agonist 48
CN1CCC(=C2c3ccccc3CCc3sccc32)CC1	M4 antag 99.2, CHRM5 antagonist 98.8
Cc1cccn2c(=O)c(/C=C(\C#N)C(N)=O)c(N3CCN(Cc4ccc5c(c4)OCO5)CC3)nc12	M4 antag 39.8
CCCc1ccc(C(=O)NNc2ccccc2F)cc1	none
CC(C)c1cc(Cn2c3ccccc3c(=O)n2C(C)Cn2cc(CCc3ccccc3)nn2)on1 (stereo unspecified)	none
O=C(c1ccccc1)N1CCN(C(=O)c2ccc3c(c2)OCCO3)CC1	none
CC(=O)N1N=C(c2ccc(C)cc2)OC1c1ccc(Br)cc1 (stereo unspecified)	none
CN(CC(=O)Nc1ccccc1C(F)(F)F)C(=O)CSc1nnc(-c2ccncc2)n1C	none
C#CCOc1ccc(C2C3=C(COC3=O)Nc3cc4c(cc32)OCO4)cc1OC (stereo unspecified)	M4 PAM 22.0
O=C(O)C1CCN(C(=O)c2ccccc2C(=O)N2CCC(C(=O)O)CC2)CC1	none
Fc1ccc(-c2csc3[n+]2CCS3)cc1	none
CCn1cc(C(=O)NC2CCCc3c2cnn3-c2cccc(C)c2C)cn1 (stereo unspecified)	none
Cc1ccc(NS(=O)(=O)c2ccc(C(=O)NCc3ccccn3)cc2)cc1	none
CCC1Sc2ccc(S(=O)(=O)Nc3ccc(OC)c(OC)c3)cc2NC1=O (stereo unspecified)	CHRM5 antagonist 31.2
O=C(Nc1cccc(S(=O)(=O)Nc2ccc(Cl)cc2)c1)c1ccc(Cl)nc1	M4 antag 30, CHRM5 antagonist 35
Cc1nc2sccn2c(=O)c1S(=O)(=O)Nc1ccc(N2CCN(S(C)(=O)=O)CC2)cc1	CHRM5 antagonist 33.6
CCCCN(C)c1c(C)nc2ccc(C(=O)NCCOc3ccc(OC)cc3)cn12	CHRM5 antagonist 29
Cc1c(C(=O)NCc2ccc([N+](=O)[O-])cc2)sc(=O)n1Cc1ccc2c(c1)OCO2	CHRM5 agonist 25
O=C(O)CC/C(=N\NC(=O)CNC(=O)c1ccc(F)cc1)c1ccccc1	none
COc1ccc(NC(C)=O)cc1S(=O)(=O)N1CC=C(c2ccccc2)CC1	none
CC(C)C(=O)Nc1ccc(-c2nc3ncccc3o2)cc1	CHRM5 antagonist 30
COc1ccc(S(=O)(=O)Cc2ccc(C(=O)NCCCN(C)c3ccccc3)o2)cc1	M4 antag 28
COc1ccc(Nc2sc(C(=O)c3ccc(Cl)cc3)c(N)c2C(=O)Nc2ccccc2OC)cc1	M4 antag 49.8, M4 ag 73.6, CHRM5 agonist 38.6
COC(=O)[C@]12CCCCC=C1N(Cc1ccco1)C(=O)[C@H](CC(=O)NCCC(C)C)C2	none
CCOC(=O)CSc1nc(N)nc(C)c1Cl	CHRM5 antagonist 27
CC(C)(C)N(Cc1ccccc1)C(=O)c1ccc(Cl)cc1[N+](=O)[O-]	M4 antag 27
CCCCNC(=S)Nc1ccc(C(F)(F)F)cc1	CHRM5 antagonist 34
COc1ccc(S(=O)(=O)n2nc(OC(=O)c3ccco3)cc2N)cc1	M4 PAM 17.7
CCn1cc(C(=O)NCc2ccco2)c(=O)c2ccc(C)nc21	M4 PAM 19
O=c1c2cc(NC(=S)NCCCN3CCC(Cc4ccccc4)CC3)ccc2nc2n1CCCCC2	M4 antag 44
